High-throughput results deposited in PubChem by Broad Institute.
Many of the other results were omitted from the sample, so hits are more common in it than they were.
KDM4C inh: inhibitors of GASC-1 (KDM4C) histone demethylase, primary screen, biochemical, single concentration HTS; inhibition, % at 12.5 µM; actives 0.15% (n = 96,000); GST-KDM4C 2-372, H3K9me3 peptide, LANCE TR-FRET; AID 720574, 2013; Lysine-specific demethylase 4C (Homo sapiens), Q9H3R0;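 active means mean replicate inhibition above about 25%, with at least 55% of replicates also reaching it, limit read from the data, passing the limit was not always enough; inconclusive means only one of those two conditions met; inactive means neither condition met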
Target sequence (Q9H3R0 2-372 limits assumed): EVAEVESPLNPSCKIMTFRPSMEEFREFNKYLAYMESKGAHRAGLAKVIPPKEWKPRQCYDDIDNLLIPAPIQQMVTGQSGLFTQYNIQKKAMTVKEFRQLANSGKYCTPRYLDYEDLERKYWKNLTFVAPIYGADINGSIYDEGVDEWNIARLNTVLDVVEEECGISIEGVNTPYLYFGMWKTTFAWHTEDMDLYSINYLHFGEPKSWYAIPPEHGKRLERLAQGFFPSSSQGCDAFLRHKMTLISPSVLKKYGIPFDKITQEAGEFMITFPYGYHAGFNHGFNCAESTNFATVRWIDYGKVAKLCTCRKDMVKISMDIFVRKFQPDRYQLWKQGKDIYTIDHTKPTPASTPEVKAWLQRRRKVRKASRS
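Test system: N-terminal GST-fused human GASC-1 (KDM4C) fragment, residues 2-372; quantity: GASC-1 enzyme at 10 nM final in reaction; dosing: single dose; schedule: 30 min demethylation and 1 h detection at room temperature; signal: LANCE TR-FRET, excitation 340 nm, emissions 618 and 671 nm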
T cruzi growth-1: T. cruzi intracellular proliferation inhibitors, primary screen, cell-based, beta-gal Tulahuen parasites, NIH3T3 host, luminescence | inhibition, % at 8.34 µM | actives 5.9% (n = 77,000) | T. cruzi beta-gal in NIH3T3, GalScreen luminescence, 90 h;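 active means mean inhibition above about 93%, with at least 55% of replicates each passing it, limit read from the data, passing the limit was not always enough; inconclusive means only one of those two conditions holds; inactive means neither condition holds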
IDH1 mut inh: inhibitors of IDH1 R132H reductase, primary screen, biochemical, plate reader, single point | Isocitrate dehydrogenase [NADP] cytoplasmic (Homo sapiens), O75874 | diaphorase/resazurin fluorescence, 60 min | inhibition, % at 10 µM | actives 0.18% (n = 70,000) | AID 624101, 2012; in the data active means inhibition above about 34%; inconclusive means no clear call, values can overlap the other calls; inactive means below about 11%;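 further: 0% = DMSO and 100% = no enzyme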
Target sequence (O75874 whole entry R132H): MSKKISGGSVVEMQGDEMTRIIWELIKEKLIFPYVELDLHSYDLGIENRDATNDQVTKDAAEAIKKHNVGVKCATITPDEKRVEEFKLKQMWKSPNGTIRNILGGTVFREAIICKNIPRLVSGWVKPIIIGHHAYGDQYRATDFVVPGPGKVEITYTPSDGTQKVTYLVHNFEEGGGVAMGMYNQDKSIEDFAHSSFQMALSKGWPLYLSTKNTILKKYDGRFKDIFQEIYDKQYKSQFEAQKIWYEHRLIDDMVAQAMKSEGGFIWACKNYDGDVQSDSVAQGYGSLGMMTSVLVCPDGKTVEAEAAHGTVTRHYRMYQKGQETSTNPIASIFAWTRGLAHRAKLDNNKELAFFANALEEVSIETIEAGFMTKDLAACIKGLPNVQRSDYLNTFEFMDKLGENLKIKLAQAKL
T cruzi growth-2: T. cruzi intracellular proliferation inhibitors, confirmation, cell-based, NIH3T3 host, beta-gal parasite, luminescence, cherry-pick. shares compounds with T cruzi growth-1. T. cruzi beta-gal in NIH3T3, GalScreen luminescence, 90 h. inhibition, % at 8.35 µM. actives 72% (n = 5,600). AID 651739, 2012;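 active means mean replicate inhibition above about 95% and at least 55% of replicates individually reaching it, limit read from the data; inconclusive means only one of the two criteria is met; inactive means neither criterion is met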
T cruzi growth-3: inhibitors of intracellular T. cruzi replication, confirmation, NIH3T3 host cells, beta-gal parasites, cherry-pick, set 2; shares compounds with T cruzi growth-1; T. cruzi beta-gal in NIH3T3, GalScreen luminescence, 90 h; inhibition, % at 2.09 µM; actives 21% (n = 5,600); AID 651740, 2012;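 active means mean inhibition above about 95%, with at least 55% of replicates also reaching it, limit read from the data; inconclusive means meets just one of the two conditions; inactive means meets neither condition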;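 further: plate controls were neutral control median for no effect and positive control median for full effect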
3T3 cytotox: cytotoxicity in mouse NIH/3T3 fibroblasts, confirmation, cytotoxicity control for T. cruzi proliferation inhibitor project, cell-based, cherry-pick, single point; shares compounds with T cruzi growth-1; NIH/3T3 viability, CellTiter-Glo ATP luminescence, 90 h; cytotoxicity (signal decrease), % at 8.35 µM; actives 14% (n = 5,600); AID 651742, 2012;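 active means mean signal decrease across replicates above about 35% based on untreated-well scatter, with enough replicates individually passing, limit read from the data; inconclusive means no rule stated though some were filed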;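 further: 0% = median of neutral control wells and 100% = median of positive control wells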
NIH3T3 tox 2: NIH/3T3 fibroblast cytotoxicity, confirmation, cytotoxicity control, cell-based, cherry-pick, single point, set 2. shares compounds with T cruzi growth-1. NIH/3T3 viability, CellTiter-Glo ATP luminescence, 90 h. inhibition, % at 24.9 µM. actives 56% (n = 5,600). AID 651744, 2012;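 active means mean loss of cell viability signal at or above a set limit, and enough replicates individually reaching it; inconclusive means meets only the mean limit or only the replicate share; inactive means meets neither condition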;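 further: 0% = median of neutral control wells and 100% = median of positive control wells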
Active calls of the source: *; ? = inconclusive; · = no result shown.

SMILES | KDM4C inh | T cruzi growth-1 | IDH1 mut inh | T cruzi growth-2 | T cruzi growth-3 | 3T3 cytotox | NIH3T3 tox 2
C[C@@H]1CCCCO[C@H](CN(C)S(=O)(=O)c2ccc(Cl)cc2)[C@@H](C)CN([C@@H](C)CO)C(=O)c2cc(NS(=O)(=O)c3cccs3)ccc2O1 | -1.3 | 110.4* | -3.3 | 113.5* | 70.2 | 6.8 | 2.8
CCCC#Cc1ccc2c(c1)O[C@H](CN(C)Cc1ccncc1)[C@@H](C)CN([C@H](C)CO)S2(=O)=O | 7.4 | 117.5* | 1.7 | 98.3* | ? | 36.8* | 103.6*
COc1ccc(CN(C)C[C@H]2Oc3c(NC(=O)c4nc5ccccc5s4)cccc3C(=O)N([C@@H](C)CO)C[C@@H]2C)cc1 | -3.0 | 91.8 | 1.1 | · | · | · | ·
COCC#Cc1ccc2c(c1)O[C@H](CN(C)Cc1ccccc1F)[C@H](C)CN([C@@H](C)CO)S2(=O)=O | -0.7 | -24.6 | -0.3 | · | · | · | ·
C/C=C/c1cnc2c(c1)C(=O)N([C@H](C)CO)C[C@H](C)[C@@H](CN(C)Cc1ccc(F)cc1)O2 | 7.2 | 46.2 | -0.4 | · | · | · | ·
COc1ccccc1CN1C[C@H](C)[C@@H](OC)CN(C)C(=O)c2cc(NC(C)=O)ccc2OC[C@H]1C | -1.2 | -15.0 | -0.1 | · | · | · | ·
CC(=O)N1[C@H](CO)[C@@H](c2ccccc2)[C@@H]1CN(CC1CCC1)C(=O)CN(C)C | -3.0 | 27.4 | · | · | · | · | ·
COc1ccc(S(=O)(=O)N2CCCCN3[C@H](CO)[C@H](c4ccc(C#CCC(C)C)cc4)[C@@H]3C2)cc1 | -1.4 | ? | · | 87.3 | ? | 41.2* | 67.1*
OC[C@H]1[C@@H](c2ccc(Br)cc2)[C@H]2CN(Cc3ccccn3)CCCCN21 | -0.4 | 25.4 | · | · | · | · | ·
COc1ccc(S(=O)(=O)N2CCCCN3[C@H](CO)[C@H](c4ccc(C#CCC(C)C)cc4)[C@H]3C2)cc1 | 1.1 | 54.8 | · | · | · | · | ·
C[C@H]1CN([C@@H](C)CO)C(=O)c2cc(NC(=O)Nc3ccc(C(F)(F)F)cc3)ccc2O[C@@H]1CN(C)Cc1ccc(C(F)(F)F)cc1 | -0.3 | -34.6 | 0.9 | · | · | · | ·
C[C@@H]1CN([C@H](C)CO)S(=O)(=O)c2ccc(Br)cc2O[C@H]1CN(C)S(=O)(=O)c1ccc(F)cc1 | -2.7 | 96.6* | -8.4 | 113.3* | 38.0 | 23.5 | 61.2*
CCC(=O)Nc1ccc2c(c1)C(=O)N(C)[C@H]1CC[C@H](CC(=O)Nc3ccc(C(C)C)cc3)O[C@@H]1CO2 | 0.5 | 39.8 | · | · | · | · | ·
C[C@@H]1CN([C@@H](C)CO)S(=O)(=O)c2ccc(Br)cc2O[C@@H]1CN(C)Cc1cccnc1 | 1.2 | 112.2* | 0.1 | 107.0* | 80.4 | 10.8 | 13.1
COc1ccc(NC(=O)Nc2ccc3c(c2)CC(=O)N([C@@H](C)CO)C[C@@H](C)[C@@H](CN(C)CC2CCCCC2)O3)cc1 | -0.7 | 50.3 | -0.7 | · | · | · | ·
Cc1ccc(-c2ccc3c(c2)O[C@H](CN(C)Cc2ccncc2)[C@@H](C)CN([C@@H](C)CO)S3(=O)=O)cc1 | 0.0 | 123.8* | 1.2 | 102.8* | 104.0* | 69.2* | 103.3*
Cc1noc(C)c1S(=O)(=O)N(C)C[C@@H]1OCCCC[C@@H](C)Oc2ccc(NC(=O)Nc3ccccc3)cc2C(=O)N([C@H](C)CO)C[C@H]1C | -0.5 | · | 1.9 | · | · | · | ·
CC(C)NC(=O)N1[C@H](CO)[C@@H]2c3ccccc3N(C)C[C@@H]21 | 1.1 | 0.9 | · | · | · | · | ·
COc1ccc(NC(=O)Nc2ccc3c(c2)C(=O)N([C@@H](C)CO)C[C@@H](C)[C@H](CN(C)C(=O)Nc2ccc(OC)cc2)OCCCC[C@@H](C)O3)cc1 | -0.2 | 2.7 | -0.1 | · | · | · | ·
C[C@H](O)C#Cc1ccc([C@H]2[C@@H](CO)N3CCCCN(S(=O)(=O)Cc4ccccc4)C[C@H]23)cc1 | -0.1 | 37.2 | · | · | · | · | ·
CCC(=O)Nc1ccc2c(c1)C(=O)N(C)[C@@H]1CC[C@H](CC(=O)NCCOC)O[C@H]1CO2 | 0.2 | 28.1 | · | · | · | · | ·
OC[C@H]1[C@@H](c2ccccc2)[C@H](CNCC2CCC2)N1CC1CC1 | 0.4 | 31.1 | · | · | · | · | ·
O=C(CSc1ncc(-c2ccccc2)nn1)c1ccc(Br)cc1 | · | · | -0.2 | · | · | · | ·
C[C@H](CO)N1C[C@H](C)[C@@H](CN(C)C(=O)Nc2cccc(F)c2)Oc2cc(/C=C/c3ccccc3)ccc2S1(=O)=O | -0.3 | 121.5* | -0.1 | 98.7* | 114.3* | 12.9 | 35.3*
C[C@H](CO)N1C[C@H](C)[C@H](CN(C)CC2CC2)Oc2c(NC(=O)C3CCCCC3)cccc2C1=O | -1.2 | -1.4 | 0.4 | · | · | · | ·
SMILES | KDM4C inh | T cruzi growth-1 | IDH1 mut inh | T cruzi growth-2 | T cruzi growth-3 | 3T3 cytotox | NIH3T3 tox 2
CCC(=O)N1CCCCN2[C@H](CO)[C@@H](c3ccc(/C=C/c4ccccc4)cc3)[C@H]2C1 | -2.2 | 91.2 | · | · | · | · | ·
OC[C@@H]1[C@H](c2ccc(C3=CCCC3)cc2)[C@H]2CN(Cc3cccnc3)CCCCN12 | 1.8 | 98.6 | · | · | · | · | ·
C/C=C/c1ccc2c(c1)O[C@H](CN(C)C(=O)CC)[C@H](C)CN([C@@H](C)CO)S2(=O)=O | -2.8 | -9.5 | -4.2 | · | · | · | ·
CN(C)C(=O)c1cccc(-c2ccc3c(c2)[C@@H]2[C@@H](CCN2S(=O)(=O)c2ccccc2)[C@@H](CO)N3)c1 | -1.2 | 108.1* | · | 103.5* | ? | 4.6 | 21.1
C[C@@H]1CCCCO[C@@H](CN(C)Cc2ccc(Cl)c(Cl)c2)[C@H](C)CN([C@H](C)CO)C(=O)c2cc(NC(=O)CCC(F)(F)F)ccc2O1 | 0.0 | ? | -1.1 | 91.6 | 104.1* | -3.2 | 102.5*
Cc1cccc(S(=O)(=O)N2C[C@@H]3[C@H](c4ccccc42)[C@H](CO)N3Cc2ccc3c(c2)OCO3)c1 | -0.5 | 108.5* | · | 100.8* | 108.4* | 24.1 | -30.9
C[C@@H]1CN([C@@H](C)CO)C(=O)c2cc(NC(=O)NC3CCCCC3)ccc2O[C@@H]1CN(C)Cc1ccc(-c2ccccc2)cc1 | -2.7 | 95.7* | 1.6 | 100.3* | 100.6* | 53.9* | 64.7*
